≈ marks a conversion by molar mass, not a printed value. Calls of active or inactive are those of the source. No cut-off for these calls is given here.
Assays:
Staphylococcus aureus [1] = experiment: Antibacterial activity against Staphylococcus aureus ATCC 25923 after 16 hrs by broth micro dilution method; assay type: functional; settings: ATCC 25923, 16 h
Procedure, shortened: (§1)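 Mueller-Hinton broth microdilution. Bacteria were grown overnight at 37 °C with shaking, diluted 1:100 and grown to mid-exponential phase. About 3 × 10^5 CFU per well went into MH with test compound (0–256 μg/mL) in DMSO vehicle. Plates were incubated at 37 °C for 16 h. MIC was the lowest concentration without growth visible by eye; three independent assays.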

Escherichia coli = experiment: Antibacterial activity against Escherichia coli RFM795 harboring lptD gene mutant after 16 hrs by broth micro dilution method; assay type: functional; settings: RFM795, 16 h; procedure, shortened: as §1
Staphylococcus aureus [2] = experiment: Antibacterial activity against methicillin-sensitive Staphylococcus aureus UAMS-1 after 16 hrs by broth micro dilution method; assay type: functional; settings: UAMS-1, 16 h; procedure, shortened: as §1
Staphylococcus aureus [3] = experiment: Antibacterial activity against methicillin-resistant Staphylococcus aureus LAC JE2 after 16 hrs by broth micro dilution method; assay type: functional; settings: LAC JE2, 16 h; procedure, shortened: as §1
Staphylococcus aureus [4] = experiment: Antibacterial activity against vancomycin-intermediate Staphylococcus aureus Mu50 after 16 hrs by broth micro dilution method; assay type: functional; settings: Mu50, 16 h; procedure, shortened: as §1
Staphylococcus aureus [5] = experiment: Antibacterial activity against vancomycin-resistant Staphylococcus aureus isolate 1 after 16 hrs by broth micro dilution method; assay type: functional; settings: isolate 1, 16 h; procedure, shortened: as §1
Staphylococcus aureus [6] = experiment: Antibacterial activity against vancomycin-resistant Staphylococcus aureus isolate 10 after 16 hrs by broth micro dilution method; assay type: functional; settings: isolate 10, 16 h; procedure, shortened: as §1
HepG2 = experiment: Cytotoxicity against human HepG2 cells at <= 64 ug/ml by MTT assay; assay type: cell-based
Procedure, shortened: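 HepG2 human hepatocellular carcinoma cells; colorimetric MTT cell proliferation assay; compound tested at final concentrations up to 64 μg/mL.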

[7] = biological target: T1, UDP-N-acetylglucosamine 1-carboxyvinyltransferase 1 (Staphylococcus aureus subsp. aureus N315) (UniProt P84058); experiment: Inhibition of GST-tagged Staphylococcus aureus MurA expressed in Escherichia coli BL21(DE3) cells assessed as reduction in EP-UDP-GlcNAc production at 650 uM preincubated with UDP-GlcNAc and enzyme for 10 mins followed by PEP addition measured after 3 hrs by HPLC analysis
T1 sequence (whole entry): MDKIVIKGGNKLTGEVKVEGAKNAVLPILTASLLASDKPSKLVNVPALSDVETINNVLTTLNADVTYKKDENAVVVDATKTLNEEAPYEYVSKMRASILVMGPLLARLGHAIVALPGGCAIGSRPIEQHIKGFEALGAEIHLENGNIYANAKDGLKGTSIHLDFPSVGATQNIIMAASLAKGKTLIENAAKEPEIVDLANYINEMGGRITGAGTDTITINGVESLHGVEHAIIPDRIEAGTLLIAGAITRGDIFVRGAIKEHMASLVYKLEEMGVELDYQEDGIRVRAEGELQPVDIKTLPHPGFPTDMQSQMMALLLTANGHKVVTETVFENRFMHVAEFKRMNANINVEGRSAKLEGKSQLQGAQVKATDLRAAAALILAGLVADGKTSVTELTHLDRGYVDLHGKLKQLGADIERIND
Procedure, shortened: (§2)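 Tag-cleaved S. aureus MurA, 1.0 μg. Preincubated 10 min on ice with 650 μM compound plus 400 μM PEP or 400 μM UDP-GlcNAc. Reaction started with 600 μM of the other substrate, then run 3 h at room temperature in triple replicates. UDP-GlcNAc and EP-UDP-GlcNAc separated by anion-exchange HPLC.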

[8] = biological target: T1, UDP-N-acetylglucosamine 1-carboxyvinyltransferase 1 (Staphylococcus aureus subsp. aureus N315); experiment: Inhibition of GST-tagged Staphylococcus aureus MurA expressed in Escherichia coli BL21(DE3) cells assessed as reduction in EP-UDP-GlcNAc production at 650 uM preincubated with PEP and enzyme for 10 mins followed by UDP-GlcNAc addition measured after 3 hrs by HPLC analysis; procedure, shortened: as §2
[9] = biological target: T2, UDP-N-acetylglucosamine 1-carboxyvinyltransferase 1 (Staphylococcus aureus subsp. aureus N315, UniProt P84058); experiment: Inhibition of GST-tagged Staphylococcus aureus MurA expressed in Escherichia coli BL21(DE3) cells preincubated with PEP and enzyme for 10 mins followed by UDP-GlcNAc addition measured after 3 hrs by HPLC analysis
T2 sequence (P84058 whole entry): T1 sequence (whole entry)
Procedure, shortened: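 Purified S. aureus MurA (GST tag cleaved off by PreScission protease, 350 nM) was preincubated 10 min with 300 μM PEP and albocycline (0–5000 μM) in 50 mM Tris, 2 mM KCl at 25 °C, in triplicate. UDP-GlcNAc was then added and the reaction run 3 h at room temperature. UDP-GlcNAc and EP-UDP-GlcNAc were separated by MonoQ anion-exchange HPLC with an ammonium bicarbonate gradient. Percent inhibition came from relative peak areas, and IC50 from a nonlinear dose-response fit.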

[10] = biological target: UDP-N-acetylglucosamine 1-carboxyvinyltransferase (Escherichia coli K-12) (UniProt P0A749); experiment: Inhibition of GST-tagged Escherichia coli MurA expressed in Escherichia coli BL21(DE3) cells preincubated with PEP and enzyme for 10 mins followed by UDP-GlcNAc addition measured after 3 hrs by HPLC analysis
Procedure, shortened: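 GST-tagged enzyme, GST removed by PreScission protease after glutathione affinity capture. Conditions: 50 mM Tris, 2 mM KCl, room temperature (25 °C), in triplicate. Enzyme preincubated 10 min with PEP and compound, then UDP-GlcNAc added. Substrate and product separated by MonoQ anion-exchange HPLC with an ammonium bicarbonate gradient. Percent inhibition taken from UDP-GlcNAc/EP-UDP-GlcNAc peak areas.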

Staphylococcus aureus [11] = experiment: Antibacterial activity against methicillin-resistant Staphylococcus aureus; assay type: functional; procedure, shortened: as §1
[12] = biological target: T2, UDP-N-acetylglucosamine 1-carboxyvinyltransferase 1; experiment: Inhibition of Staphylococcus aureus MurA assessed as reduction in [3H]GlcNAc uptake
[13] = system: UDP-N-acetylglucosamine 1-carboxyvinyltransferase 2 (Staphylococcus aureus); experiment: Inhibition of GST-tagged Staphylococcus aureus MurZ expressed in Escherichia coli BL21(DE3) cells preincubated with PEP and enzyme for 10 mins followed by UDP-GlcNAc addition measured after 3 hrs by HPLC analysis

UDP-N-acetylglucosamine 1-carboxyvinyltransferase (Escherichia coli K-12), sequence (P0A749 whole entry): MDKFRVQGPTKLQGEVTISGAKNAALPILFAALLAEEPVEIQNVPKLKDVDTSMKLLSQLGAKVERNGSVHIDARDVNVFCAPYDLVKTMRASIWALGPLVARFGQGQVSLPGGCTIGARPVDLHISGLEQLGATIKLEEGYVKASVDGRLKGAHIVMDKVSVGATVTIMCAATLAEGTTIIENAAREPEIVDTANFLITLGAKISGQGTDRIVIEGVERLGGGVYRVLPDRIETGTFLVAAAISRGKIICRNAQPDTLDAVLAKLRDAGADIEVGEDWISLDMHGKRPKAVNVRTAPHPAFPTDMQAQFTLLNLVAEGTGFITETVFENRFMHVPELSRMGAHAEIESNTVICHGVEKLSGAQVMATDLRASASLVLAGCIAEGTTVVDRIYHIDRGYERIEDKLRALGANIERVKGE

C[C@@H]1O[C@@H]1P(=O)(O)O [FOSFOMYCIN]
MIC (Staphylococcus aureus [1]): 32 µg/mL (≈ 232 µM) | MIC (Escherichia coli): 1 µg/mL (≈ 7.24 µM)

CO[C@H]1/C=C/[C@@](C)(O)/C=C/C(=O)O[C@H](C)[C@@H](C)CC/C=C/1C
MIC (Staphylococcus aureus [1]): 1 µg/mL (≈ 3.24 µM) | MIC (Escherichia coli): > 256 µg/mL | MIC (Staphylococcus aureus [2]): 0.5 µg/mL (≈ 1.62 µM) | MIC (Staphylococcus aureus [3]): 2 µg/mL (≈ 6.48 µM) | MIC (Staphylococcus aureus [4]): 2 µg/mL (≈ 6.48 µM) | MIC (Staphylococcus aureus [5]): 4 µg/mL (≈ 13 µM) | MIC (Staphylococcus aureus [6]): 1 µg/mL (≈ 3.24 µM) | Activity (HepG2): Non-Toxic | inhibition [7]: inactive | inhibition [8]: Active | IC50 [9]: 480 µM | inhibition [10]: inactive | MIC (Staphylococcus aureus [11]): 0.5 to 1 µg/mL (≈ 1.62 to 3.24 µM) | IC50 [12]: 112 µM | inhibition [13]: inactive

CN[C@H](CC(C)C)C(=O)N[C@H]1C(=O)N[C@@H](CC(N)=O)C(=O)N[C@H]2C(=O)N[C@H]3C(=O)N[C@H](C(=O)N[C@H](C(=O)O)c4cc(O)cc(O)c4-c4cc3ccc4O)[C@H](O)c3ccc(c(Cl)c3)Oc3cc2cc(c3O[C@@H]2O[C@H](CO)[C@@H](O)[C@H](O)[C@H]2O[C@H]2C[C@](C)(N)[C@H](O)[C@H](C)O2)Oc2ccc(cc2Cl)[C@H]1O [VANCOMYCIN]
MIC (Staphylococcus aureus [5]): > 64 µg/mL | MIC (Staphylococcus aureus [6]): > 64 µg/mL

— ChEMBL document CHEMBL4118218, “Elucidating the inhibition of peptidoglycan biosynthesis in Staphylococcus aureus by albocycline, a macrolactone isolated from Streptomyces maizeus” (Bioorg Med Chem, 2018)
